According to ChEMBL document CHEMBL3351394 (J Med Chem, 2014):

Experiments:
[1] = molecular target: T1, G-protein coupled bile acid receptor 1 (Homo sapiens, UniProt Q8TDU6); experiment: Activity at TGR5 in human NCI-H716 cells assessed as effect on intracellular cAMP accumulation incubated for 60 mins by HTR-FRET assay; type: functional, cell-based
T1 sequence (Q8TDU6 whole entry): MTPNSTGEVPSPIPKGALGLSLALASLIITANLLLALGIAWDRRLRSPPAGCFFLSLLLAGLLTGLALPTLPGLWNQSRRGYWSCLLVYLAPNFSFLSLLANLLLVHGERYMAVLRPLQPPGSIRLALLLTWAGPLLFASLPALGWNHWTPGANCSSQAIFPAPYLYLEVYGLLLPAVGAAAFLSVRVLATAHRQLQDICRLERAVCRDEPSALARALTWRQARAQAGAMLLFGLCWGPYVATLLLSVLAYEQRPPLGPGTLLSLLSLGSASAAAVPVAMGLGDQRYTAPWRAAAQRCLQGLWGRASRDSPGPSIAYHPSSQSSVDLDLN
Outline: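 NCI-H716 cells on Matrigel-coated plates were stimulated 24 h after plating with increasing compound concentrations for 60 min at 37 °C in OptiMEM containing 1 mM IBMX. Intracellular cAMP was read by HTRF (Lance kit).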

[2] = molecular target: T2, Bile acid receptor (Homo sapiens) (UniProt Q96RI1); experiment: Agonist activity at FXR in human HepG2 cells assessed as induction of SHP mrNA expression at 1 uM by quantitative PCR method; type: cell-based
T2 sequence (whole entry): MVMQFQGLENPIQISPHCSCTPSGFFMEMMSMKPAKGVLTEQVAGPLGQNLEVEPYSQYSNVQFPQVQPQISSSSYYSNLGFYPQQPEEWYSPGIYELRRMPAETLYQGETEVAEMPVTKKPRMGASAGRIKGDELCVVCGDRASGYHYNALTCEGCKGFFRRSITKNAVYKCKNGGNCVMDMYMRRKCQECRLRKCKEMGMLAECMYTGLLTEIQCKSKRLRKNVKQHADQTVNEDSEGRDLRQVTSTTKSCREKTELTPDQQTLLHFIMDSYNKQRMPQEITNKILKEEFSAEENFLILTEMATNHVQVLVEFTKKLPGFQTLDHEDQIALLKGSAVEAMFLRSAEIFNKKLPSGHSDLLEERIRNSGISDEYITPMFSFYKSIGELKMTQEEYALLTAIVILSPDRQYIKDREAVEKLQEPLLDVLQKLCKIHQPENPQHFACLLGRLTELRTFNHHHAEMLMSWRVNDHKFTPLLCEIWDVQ
Outline: (§1)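 HepG2 cells were seeded at 2 × 10⁶ per well. After 24 h they were switched to MEM with 1% charcoal-stripped FCS, and 24 h later dosed with compound (0.1, 0.3, 1, 3, 10 μM; 0.1% DMSO final) for 24 h. Total RNA was reverse transcribed and analysed by qPCR, GAPDH-normalized, ΔΔCt method. Samples were run in duplicate in ≥4 independent experiments.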

[3] = molecular target: T2, Bile acid receptor (Homo sapiens); experiment: Agonist activity at FXR in human HepG2 cells assessed as induction of SHP mrNA expression at 0.1 uM by quantitative PCR method; type: cell-based; outline: as §1
[4] = molecular target: T2, Bile acid receptor (Homo sapiens); experiment: Agonist activity at FXR in human HepG2 cells assessed as induction of SHP mrNA expression at 10 uM by quantitative PCR method; type: cell-based; outline: as §1
[5] = molecular target: T3, Peroxisome proliferator-activated receptor delta (Homo sapiens, UniProt Q03181); experiment: Activity at GAL4-tagged PPARdelta (unknown origin) expressed in COS7 cells assessed as receptor transactivation by luciferase reporter gene assay; type: cell-based, COS-7
T3 sequence (Q03181 whole entry): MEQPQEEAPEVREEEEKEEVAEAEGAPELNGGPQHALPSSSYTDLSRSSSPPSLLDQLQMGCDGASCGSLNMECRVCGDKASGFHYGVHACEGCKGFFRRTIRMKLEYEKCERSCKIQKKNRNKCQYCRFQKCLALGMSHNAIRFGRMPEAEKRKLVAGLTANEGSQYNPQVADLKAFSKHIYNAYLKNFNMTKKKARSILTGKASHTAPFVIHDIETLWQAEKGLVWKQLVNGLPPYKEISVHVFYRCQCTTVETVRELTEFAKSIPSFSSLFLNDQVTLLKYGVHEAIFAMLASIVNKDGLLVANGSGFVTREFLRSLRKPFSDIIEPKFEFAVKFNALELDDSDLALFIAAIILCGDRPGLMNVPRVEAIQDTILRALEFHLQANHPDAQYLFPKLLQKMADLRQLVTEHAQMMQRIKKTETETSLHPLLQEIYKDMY
Outline: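 Each PPAR subtype was tested as a Gal4 fusion carrying the human hinge region and LBD (cDNA from human monocytes) in transiently transfected COS-7 cells (Lipofectamine LTX), with a pFR-Luc reporter and pRL-SV40 for normalization. Compound in 0.1% DMSO was added 5 h post-transfection and incubated overnight. Firefly/renilla RLU was scaled to 1 μM GW7647 (α), L165,041 (δ) or pioglitazone (γ).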

[6] = molecular target: T2, Bile acid receptor (Homo sapiens); experiment: Agonist activity at FXR in human HepG2 cells assessed as induction of SHP mrNA expression at 0.3 uM by quantitative PCR method; type: cell-based; outline: as §1
[7] = tested on: HepG2; experiment: Cytotoxicity against human HepG2 cells assessed as compound concentration causing reduction in cell viability by LDH release assay; type: cell-based
Outline: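 HepG2 cells were plated at 3 × 10⁴ per well. After 24 h they were switched to DMEM with 1% FCS and treated for 48 h; 2% Triton X-100 added 2 h before reading served as 100%. LDH reagent was added to the supernatant for 20 min and absorbance read at 490/690 nm. Triplicates, ≥3 independent repeats.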

[8] = molecular target: T2, Bile acid receptor (Homo sapiens); experiment: Agonist activity at FXR in human HepG2 cells assessed as induction of IBABP mrNA expression at 3 uM by quantitative PCR method; type: cell-based
[9] = molecular target: T4, Bile acid receptor (Homo sapiens, UniProt Q96RI1); experiment: Agonist activity at human FXR expressed in human HeLa cells assessed as receptor activation by BSEP promoter-driven firefly luciferase reporter gene assay; type: cell-based; details: read-out: EC50
T4 sequence (Q96RI1 whole entry): T2 sequence (whole entry)

[10] = molecular target: T2, Bile acid receptor (Homo sapiens); experiment: Agonist activity at FXR in human HepG2 cells assessed as induction of OSTalpha mrNA expression at 1 uM by quantitative PCR method; type: cell-based; outline: as §1
[11] = molecular target: T2, Bile acid receptor (Homo sapiens); experiment: Agonist activity at FXR in human HepG2 cells assessed as induction of BSEP mrNA expression at 3 uM by quantitative PCR method; type: cell-based; outline: as §1
[12] = molecular target: T2, Bile acid receptor (Homo sapiens); experiment: Agonist activity at FXR in human HepG2 cells assessed as induction of CYP7A1 mrNA expression at 1 uM by quantitative PCR method; type: cell-based; outline: as §1
[13] = molecular target: T2, Bile acid receptor (Homo sapiens); experiment: Agonist activity at FXR in human HepG2 cells assessed as induction of CYP7A1 mrNA expression at 0.3 uM by quantitative PCR method; type: cell-based; outline: as §1
[14] = molecular target: T2, Bile acid receptor (Homo sapiens); experiment: Agonist activity at FXR in human HepG2 cells assessed as induction of IBABP mrNA expression at 0.1 uM by quantitative PCR method; type: cell-based
[15] = molecular target: T2, Bile acid receptor (Homo sapiens); experiment: Agonist activity at FXR in human HepG2 cells assessed as induction of CYP7A1 mrNA expression at 0.1 uM by quantitative PCR method; type: cell-based; outline: as §1
[16] = molecular target: T2, Bile acid receptor (Homo sapiens); experiment: Agonist activity at FXR in human HepG2 cells assessed as induction of SHP mrNA expression at 3 uM by quantitative PCR method; type: cell-based; outline: as §1

EC50 [1]: 30 µM | Activity [2]: 181% | Activity [3]: 239% | Activity [4]: 214% | EC50 [5]: 3 µM | Activity [6]: 247% | Activity [8]: 168% | Activity [10]: 140% | Activity [12]: 55% | Activity [13]: 59% | Activity [14]: 188% | Activity [15]: 52% | Activity [16]: 185%
SMILES: COc1ccc(C(=O)Nc2cccc(C(=O)O)c2)c(NC(=O)c2ccc(C(C)(C)C)cc2)c1
Activity [7]: >= 30 uM | EC50 [9]: 0.008 µM | Activity [11]: 326%
